Test results published in the array DNA melting data of Ke et al. (doi:10.1101/2024.01.08.574731).

How the values were obtained:
[1] = folding enthalpy; higher = less favourable; fluorescence melt of hairpins on a sequencing array, two-state fit; details: sodium 0.088 M
Outline: (§1)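 Melting temperature and folding enthalpy were derived from bootstrapped two-state fits. The fitted temperatures were raised by 9.35 °C to agree with UV melts, and four replicates were combined by inverse variance. The underlying data were Cy3 fluorescence images of library hairpins, with annealed Cy3 and quencher oligos, on a sequenced MiSeq flow cell in 50 mM Na-HEPES pH 8.0, 25 mM NaCl, taken in 2.5 °C steps up to 60 °C, normalised to pre-quench Cy3 and to control constructs.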

[2] = melting temperature; fluorescence melt of hairpins on a sequencing array, two-state fit, raised by 9.35 °C to match UV melts; details: sodium 0.088 M
Outline: as §1

Sequence | folding enthalpy [1] | Tm [2]
GATCTATCGATAGATC ((((((....)))))) | -44.3 kcal/mol | 48 °C
GATCTATCGTAGATC ((((((...)))))) | -12.9 kcal/mol | 38.4 °C
GATCTATCGTTAGATC ((((((....)))))) | -19.4 kcal/mol | 37.8 °C
GATCTATCTATAGATC ((((((....)))))) | -38 kcal/mol | 47.4 °C
GATCTATGATTAGATC ((((((....)))))) | -31.9 kcal/mol | 39.8 °C
GATCTATGCATAGATC ((((((....)))))) | -43.4 kcal/mol | 49.9 °C
GATCTATGCTTAGATC ((((((....)))))) | -35.8 kcal/mol | 44.5 °C
GATCTATGTCTAGATC ((((((....)))))) | -26.6 kcal/mol | 38.5 °C
GATCTATGTTAGATC ((((((...)))))) | -27.7 kcal/mol | 41.3 °C
GATCTATTCGTAGATC ((((((....)))))) | -33.5 kcal/mol | 44.8 °C
GATCTATTTATAGATC ((((((....)))))) | -48.6 kcal/mol | 51.8 °C
GATCTATTTCTAGATC ((((((....)))))) | -30.2 kcal/mol | 38.9 °C
GATCTATTTTTAGATC ((((((....)))))) | -42.5 kcal/mol | 44.3 °C
GATCTCAAAAGAGATC ((((((....)))))) | -29.8 kcal/mol | 48.5 °C
GATCTCAAACGAGATC ((((((....)))))) | -41.4 kcal/mol | 50.2 °C
GATCTCAACGAGATC ((((((...)))))) | -35.5 kcal/mol | 55.8 °C
GATCTCAAGGGAGATC ((((((....)))))) | -28.6 kcal/mol | 50.8 °C
GATCTCACTCGAGATC ((((((....)))))) | -50.8 kcal/mol | 52.1 °C
GATCTCACTTGAGATC ((((((....)))))) | -39 kcal/mol | 54.1 °C
GATCTCAGAGGAGATC ((((((....)))))) | -32.9 kcal/mol | 50.8 °C
GATCTCAGATGAGATC ((((((....)))))) | -36.3 kcal/mol | 52.5 °C
GATCTCAGTGAGATC ((((((...)))))) | -31.9 kcal/mol | 53.1 °C
GATCTCAGTTGAGATC ((((((....)))))) | -34.5 kcal/mol | 54.2 °C
GATCTCATAGAGATC ((((((...)))))) | -38.3 kcal/mol | 55.2 °C

Sequence | folding enthalpy [1] | Tm [2]
GATCTCATCGGAGATC ((((((....)))))) | -36.1 kcal/mol | 52.8 °C
GATCTCATGGGAGATC ((((((....)))))) | -37 kcal/mol | 54 °C
GATCTCATTAGAGATC ((((((....)))))) | -35 kcal/mol | 57.1 °C
GATCTCCAAAGAGATC ((((((....)))))) | -35.6 kcal/mol | 52.5 °C
GATCTCCACAGAGATC ((((((....)))))) | -32.4 kcal/mol | 55.7 °C
GATCTCCACGAGATC ((((((...)))))) | -42 kcal/mol | 53.6 °C
GATCTCCATCGAGATC ((((((....)))))) | -34.4 kcal/mol | 50.7 °C
GATCTCCATGAGATC ((((((...)))))) | -42.1 kcal/mol | 53.3 °C
GATCTCCCATGAGATC ((((((....)))))) | -34.4 kcal/mol | 51.6 °C
GATCTCCCCCGAGATC ((((((....)))))) | -36 kcal/mol | 51.5 °C
GATCTCCCGAGAGATC ((((((....)))))) | -38.6 kcal/mol | 52.7 °C
GATCTCCCTGAGATC ((((((...)))))) | -34.7 kcal/mol | 55.3 °C
GATCTCCGAAAGGAAATC (((.(((....))).))) | -25.1 kcal/mol | 34.2 °C
GATCTCCGAAGAGATC ((((((....)))))) | -40.6 kcal/mol | 54 °C
GATCTCCGAGAGATC ((((((...)))))) | -35.2 kcal/mol | 51 °C
GATCTCCTAAGAGATC ((((((....)))))) | -42.6 kcal/mol | 53.6 °C
GATCTCCTAGAGATC ((((((...)))))) | -35.1 kcal/mol | 53 °C
GATCTCCTCTGAGATC ((((((....)))))) | -31.3 kcal/mol | 51.8 °C
GATCTCGAACGAGATC ((((((....)))))) | -40.8 kcal/mol | 60.2 °C
GATCTCGAATGAGATC ((((((....)))))) | -39.5 kcal/mol | 57.5 °C
GATCTCGATAGAGATC ((((((....)))))) | -36 kcal/mol | 66.8 °C
GATCTCGCAGGAGATC ((((((....)))))) | -50.6 kcal/mol | 57.5 °C
GATCTCGCCGGAGATC ((((((....)))))) | -35.5 kcal/mol | 54.4 °C
GATCTCGCGAGAGATC ((((((....)))))) | -42.1 kcal/mol | 64.2 °C

Sequence | folding enthalpy [1] | Tm [2]
GATCTCGGAAACGGGATC ((((.((....)).)))) | -35 kcal/mol | 51.3 °C
GATCTCGGCGGAGATC ((((((....)))))) | -48.8 kcal/mol | 55.4 °C
GATCTCGGGTGAGATC ((((((....)))))) | -30 kcal/mol | 52.2 °C
GATCTCGTTGAGATC ((((((...)))))) | -37.8 kcal/mol | 54.9 °C
GATCTCTACCGAGATC ((((((....)))))) | -37.1 kcal/mol | 51.7 °C
GATCTCTAGGGAGATC ((((((....)))))) | -39.7 kcal/mol | 53.1 °C
GATCTCTATGAGATC ((((((...)))))) | -31.3 kcal/mol | 54.6 °C
GATCTCTCGTGAGATC ((((((....)))))) | -40 kcal/mol | 52.5 °C
GATCTCTGAAGAGATC ((((((....)))))) | -35.2 kcal/mol | 54.2 °C
GATCTCTGCGGAGATC ((((((....)))))) | -43.7 kcal/mol | 55.9 °C
GATCTCTGGCGAGATC ((((((....)))))) | -33.6 kcal/mol | 51.6 °C
GATCTCTGGGGAGATC ((((((....)))))) | -41.2 kcal/mol | 56.4 °C
GATCTCTGGTGAGATC ((((((....)))))) | -34.1 kcal/mol | 52.4 °C
GATCTCTGTAGAGATC ((((((....)))))) | -44.1 kcal/mol | 56.5 °C
GATCTCTTAAGAGATC ((((((....)))))) | -37.3 kcal/mol | 54.2 °C
GATCTCTTTGAGATC ((((((...)))))) | -32.1 kcal/mol | 55.8 °C
GATCTGAACCCAGATC ((((((....)))))) | -28.8 kcal/mol | 46.1 °C
GATCTGAAGCAGATC ((((((...)))))) | -27.9 kcal/mol | 45.7 °C
GATCTGAAGCCAGATC ((((((....)))))) | -33.2 kcal/mol | 45.5 °C
GATCTGAAGGCAGATC ((((((....)))))) | -41.9 kcal/mol | 45.3 °C
GATCTGAATACAGATC ((((((....)))))) | -39.7 kcal/mol | 47.7 °C
GATCTGACTGCAGATC ((((((....)))))) | -23.7 kcal/mol | 47 °C
GATCTGAGAGCAGATC ((((((....)))))) | -37.2 kcal/mol | 46.1 °C
GATCTGAGATCAGATC ((((((....)))))) | -36.1 kcal/mol | 49.2 °C

Sequence | folding enthalpy [1] | Tm [2]
GATCTGAGCCAGATC ((((((...)))))) | -41.7 kcal/mol | 47 °C
GATCTGAGTACAGATC ((((((....)))))) | -30.9 kcal/mol | 49.6 °C
GATCTGAGTGCAGATC ((((((....)))))) | -31.1 kcal/mol | 49.2 °C
GATCTGATAGCAGATC ((((((....)))))) | -34.4 kcal/mol | 46.8 °C
GATCTGATCCAGATC ((((((...)))))) | -35.2 kcal/mol | 47.6 °C
GATCTGATCCCAGATC ((((((....)))))) | -27.2 kcal/mol | 47 °C
GATCTGATCTCAGATC ((((((....)))))) | -37.1 kcal/mol | 51.1 °C
GATCTGATGCCAGATC ((((((....)))))) | -33.4 kcal/mol | 47.5 °C
GATCTGATTCAGATC ((((((...)))))) | -35.8 kcal/mol | 48.7 °C
GATCTGCAAACAGATC ((((((....)))))) | -35.9 kcal/mol | 48.5 °C
GATCTGCAACAGATC ((((((...)))))) | -28.8 kcal/mol | 46.3 °C
GATCTGCACGCAGATC ((((((....)))))) | -33.1 kcal/mol | 58.8 °C
GATCTGCAGGCAGATC ((((((....)))))) | -32.7 kcal/mol | 60.2 °C
GATCTGCATACAGATC ((((((....)))))) | -43.2 kcal/mol | 52.1 °C
GATCTGCATGCAGATC ((((((....)))))) | -46.5 kcal/mol | 62.4 °C
GATCTGCCAACAGATC ((((((....)))))) | -38.3 kcal/mol | 50 °C
GATCTGCCGCAGATC ((((((...)))))) | -41.5 kcal/mol | 48.1 °C
GATCTGCCGGCAGATC ((((((....)))))) | -53.3 kcal/mol | 62.3 °C
GATCTGCCTCAGATC ((((((...)))))) | -29.1 kcal/mol | 48.7 °C
GATCTGCGAACAGATC ((((((....)))))) | -33.5 kcal/mol | 49.4 °C
GATCTGCGATCAGATC ((((((....)))))) | -33.9 kcal/mol | 47.1 °C
GATCTGCGCGCAGATC ((((((....)))))) | -50.8 kcal/mol | 66.7 °C
GATCTGCGGCCAGATC ((((((....)))))) | -27.4 kcal/mol | 48.6 °C
GATCTGCGTCCAGATC ((((((....)))))) | -30.1 kcal/mol | 48.3 °C
